Measured values pooled from the literature.
Protocols differ between the studies behind these lines.
AHR: Aryl hydrocarbon receptor (AHR, Homo sapiens, UniProt P35869)
SLC10A2: Ileal sodium/bile acid cotransporter (SLC10A2, Homo sapiens, UniProt Q12908)

Compound	target	test	conditions	endpoint	value
CN(C)C(=O)c1cccc(C(=O)c2c[nH]c3ccccc23)n1	AHR	reporter gene, agonist, luciferase		EC50	0.351 µM
CCOC(=O)C1=C(C)NC(C)=C(C(=O)OC)C1c1cccc([N+](=O)[O-])c1 (stereo not drawn)	SLC10A2	transporter uptake, inhibitor		Ki	34.1 µM
Cc1cc2nc3c(=O)[nH]c(=O)nc-3n(C[C@H](O)[C@H](O)[C@H](O)COP(=O)(O)OP(=O)(O)OC[C@H]3O[C@@H](n4cnc5c(N)ncnc54)[C@H](O)[C@@H]3O)c2cc1C	Splicing factor 1 (Homo sapiens, UniProt Q15637)	binding	lysate	Kd	0.842 µM
CSCC[C@H](NC(=O)[C@@H](NC(=O)[C@@H](N)Cc1ccc(O)cc1)C(C)C)C(=O)NCC(=O)N[C@@H](Cc1c[nH]cn1)C(=O)N[C@@H](Cc1ccccc1)C(=O)N[C@@H](CCCNC(=N)N)C(=O)N[C@@H](Cc1c[nH]c2ccccc12)C(=O)N[C@@H](CC(=O)O)C(=O)O	Melanocortin receptor 5 (MC5R, Homo sapiens, UniProt P33032)	reporter gene, agonist		EC50	4.46 µM
CCc1c(C)sc(NC(=O)C(Sc2ccccc2)c2ccccc2)c1C(=O)OC (stereo not drawn)	Cannabinoid receptor 2 (CNR2, Homo sapiens, UniProt P34972)	cAMP, agonist, TR-FRET		EC50	0.0251 µM
CC[C@H](C)C(=O)O[C@H]1C[C@H](O)C=C2C=C[C@H](C)[C@H](CC[C@@H](O)C[C@@H](O)CC(=O)O)[C@H]21	SLC10A2	transporter uptake, inhibitor		Ki	1360 µM
O=C(c1ccccn1)c1c[nH]c2ccccc12	AHR	reporter gene, agonist, luciferase		EC50	> 0.01 µM
COCCOC(=O)C1=C(C)NC(C)=C(C(=O)OC/C=C/c2ccccc2)C1c1cccc([N+](=O)[O-])c1 (stereo not drawn)	SLC10A2	transporter uptake, inhibitor		Ki	45.2 µM
Cc1[nH]c2ccccc2c1C(=O)c1ccccc1	AHR	reporter gene, agonist, luciferase		EC50	> 10 µM
CC[C@H](C)[C@H](NC(=O)[C@H](CCCCN)NC(=O)[C@H](CO)NC(=O)[C@H](CC(=O)O)NC(=O)[C@H](CCCCN)NC(=O)[C@H](CCCCN)NC(=O)CNC(=O)[C@H](Cc1c[nH]cn1)NC(=O)[C@@H](N)CCC(N)=O)C(=O)N[C@H](C(=O)N[C@@H](CC(=O)O)C(=O)N[C@@H](Cc1c[nH]cn1)C(=O)N[C@@H](Cc1ccccc1)C(=O)N[C@@H](CCSC)C(=O)N[C@@H](CCCNC(=N)N)C(=O)O)[C@@H](C)O	Proliferating cell nuclear antigen (PCNA, Homo sapiens, UniProt P12004)	binding, ITC	pH 7.4	Kd	45.3 µM
CCOC(=O)C1=C(C)NC(C)=C(C(=O)OCC)C1c1c(F)c(F)c(F)c(F)c1F	SLC10A2	transporter uptake, inhibitor		Ki	23.1 µM
COC(=O)c1cccc(C(=O)c2c[nH]c3c4c(ccc23)CCC4)n1	AHR	reporter gene, agonist, luciferase		EC50	0.031 µM
O=C(N[C@H]1COC(=O)[C@@H](NC(=O)c2cccc(O)c2O)COC(=O)[C@@H](NC(=O)c2cccc(O)c2O)COC1=O)c1cccc(O)c1O	Neutrophil gelatinase-associated lipocalin (LCN2, Homo sapiens, UniProt P80188, C107S)	binding, fluorescence	pH 5.5	Kd	0.0055 µM
O=C(c1cccc(Cl)n1)c1c[nH]c2ccccc12	AHR	reporter gene, agonist, luciferase		EC50	0.178 µM
O=C(CCCCCCNC(=O)c1cnc(N(c2ccccc2)c2ccccc2)nc1)NO	Polyamine deacetylase HDAC10 (HDAC10, Homo sapiens, UniProt Q969S8)	cell-free assay		Kd	0.456 µM
